The record followed here is ChEMBL document CHEMBL1135669, “Improving the oral efficacy of CNS drug candidates: discovery of highly orally efficacious piperidinyl piperidine M2 muscarinic receptor antagonists” (J Med Chem, 2002).

Activity calls are given as the source filed them.

The species entered for one series is Homo sapiens. As to the kind of experiment: Percent of Parent compound remaining after 20 min incubation with human liver microsomes (Human microsomal stability). The class given is functional. Summed up:
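Compounds at 10 μg/mL were incubated with human liver microsomes for 20 min. Metabolic stability is reported as % parent compound remaining.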
A general note: Liver microsomes are vesicles of endoplasmic reticulum, rich in cytochrome P450 enzymes.

Series [1] deals with T1, Muscarinic acetylcholine receptor M2 (Homo sapiens, UniProt P08172).
T1 sequence (P08172 whole entry): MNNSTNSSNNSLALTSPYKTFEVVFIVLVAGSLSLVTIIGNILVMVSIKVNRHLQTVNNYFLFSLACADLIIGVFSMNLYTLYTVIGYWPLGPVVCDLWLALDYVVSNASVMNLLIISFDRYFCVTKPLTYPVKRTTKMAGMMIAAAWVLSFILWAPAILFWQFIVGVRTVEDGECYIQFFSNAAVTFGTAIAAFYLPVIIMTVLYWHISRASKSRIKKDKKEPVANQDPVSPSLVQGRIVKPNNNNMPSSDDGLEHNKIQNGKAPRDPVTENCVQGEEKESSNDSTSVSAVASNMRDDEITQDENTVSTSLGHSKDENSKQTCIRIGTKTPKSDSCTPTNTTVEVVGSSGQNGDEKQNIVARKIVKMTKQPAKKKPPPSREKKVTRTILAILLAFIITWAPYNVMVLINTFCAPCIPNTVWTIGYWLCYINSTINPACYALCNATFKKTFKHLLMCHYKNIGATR
In words: Binding affinity for human Muscarinic acetylcholine receptor M2.

Series [2] concerns Rattus norvegicus. In words: ACh released compared with baseline (100%) in rat striatum after iv administration (0-2 h,10 mg/kg, 20% HPbetaCD) using microdialysis assay. The class given is functional.
Series [3] relates to Rattus norvegicus. In words: Orally active dose in passive avoidance response (PAR); inactive. The series is classed as functional, organism-based. Summed up: (§1)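 Rat passive avoidance response, a reference-memory cognitive paradigm, with oral dosing. The value is the orally active dose in mg/kg, defined as a significant change in latency over vehicle (4% MC), p < 0.05 by Dunnett's T test, n = 36.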

Series [4] deals with Rattus norvegicus. In words: ACh released compared with baseline (100%) in rat striatum after peroral administration (0-2 h,10 mg/kg, 20% HPbetaCD) using microdialysis assay. The series is classed as functional. Summed up: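 Rat striatal microdialysis: single oral dose of 10 mg/kg in 20% HPβCD vehicle. ACh in dialysate collected from 0 to 2 h, expressed as % of preinjection baseline (baseline = 100%). ACh release is measured in the presence of neostigmine. Stimulation over baseline was judged by Duncan's Multiple Range Statistic.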

Series [5] concerns Rattus norvegicus. As to the kind of experiment: Orally active dose in passive avoidance response (PAR). The class given is functional. Summed up: as §1
A short description of series [6]: Area under curve (high throughput single measurement) after peroral administration (10 mg/kg, 0-6 hr) in rat was determined. To be noted: in vivo, po.

A word on the Ki: it is a dissociation constant, usually derived from enzyme kinetics or from competition with a known ligand. For the compound `CC(=C1CCN(C2CCN(C(=O)c3cccc(C)c3N)CC2)CC1)c1ccc(S(=O)(=O)C(C)C)cc1`, the Activity in the series listed under Homo sapiens was 80%. Moreover, in series [1], the inhibition constant Ki is 32 nM. The like results for `CC(=C1CCN(C2CCN(C(=O)c3ccc(F)c4ccccc34)CC2)CC1)c1ccc(S(=O)(=O)C(C)C)cc1` were, in that order, 74% and 9.6 nM. Take `CC(C)Sc1ccc(CC2CCN(C3CCN(C(=O)c4cccc5ccccc45)CC3)CC2)cc1`: the Activity worked out at 210% with Rattus norvegicus [2] and 110% in the series on Rattus norvegicus [4]. Further, the outcome in the series on Rattus norvegicus [3] was inactive. On to `CC(C)S(=O)(=O)c1ccc(CC2CCN(C3CCN(C(=O)c4ccc(F)c5ccccc45)CC3)CC2)cc1`, for which the affinity in series [1], expressed as Ki, was 221 nM. Regarding `COc1ccc(S(=O)(=O)c2ccc(C3(C4CCN(C5CCN(C(=O)c6ccc(F)c7ccccc67)CC5)CC4)OCCO3)cc2)cc1`, the Activity in the series on Rattus norvegicus [4] was determined as 180%. This compound also gave a PAR in the series with Rattus norvegicus [5] of 0.1 mg/kg. For `CC(=C1CCN(C2CCN(C(=O)c3ccc(F)c4ccccc34)CC2)CC1)c1ccc([S+]([O-])C(C)C)cc1` (single isomer, unassigned; (+)), the Ki in series [1] was 1.3 nM. In addition, the Activity in the series on Rattus norvegicus [4] was found to be 179%.

In turn, `CC(=C1CCN(C2CCN(C(=O)c3cccc(C)c3N)CC2)CC1)c1ccc([S+]([O-])C(C)C)cc1` (single isomer, unassigned; (+)) yielded a Ki in series [1] of 0.89 nM. For the same compound, in the series with Rattus norvegicus [4], the Activity was determined as 225%. Besides, the PAR in the series on Rattus norvegicus [5] was 0.0001 mg/kg. Consider `CC(=C1CCN(C2CCN(C(=O)c3ccc(F)c4ccccc34)CC2)CC1)c1ccc([S+]([O-])C(C)C)cc1` (single isomer, unassigned; (-)), for which, in series [1], the Ki came out at 2.4 nM. For the same compound, the Activity in the series on Rattus norvegicus [4] amounted to 155%. `CC(=C1CCN(C2CCN(C(=O)c3cccc(C)c3N)CC2)CC1)c1ccc([S+]([O-])C(C)C)cc1` (single isomer, unassigned; (-)) gave an inhibition constant (Ki) in series [1] of 12 nM. Still for that read-out and setting: in the case of `CC(=C1CCN(C2CCN(C(=O)c3ccc(F)c4ccccc34)CC2)CC1)c1ccc([S+]([O-])C(C)C)cc1` (stereo in doubt; 13) [listing 1 of 2 here] it was 2.7 nM.

Consider `CC(=C1CCN(C2CCN(C(=O)c3ccc(F)c4ccccc34)CC2)CC1)c1ccc([S+]([O-])C(C)C)cc1` (stereo in doubt; 13) [listing 2 of 2 here], for which, in the series filed under Homo sapiens, the Activity came out at 66%.

In series [1], `CC(=C1CCN(C2CCN(C(=O)c3cccc(C)c3N)CC2)CC1)c1ccc([S+]([O-])C(C)C)cc1` (stereo in doubt; 14) [listing 1 of 2 here] returned a Ki of 6.6 nM. Regarding `CC(=C1CCN(C2CCN(C(=O)c3cccc(C)c3N)CC2)CC1)c1ccc([S+]([O-])C(C)C)cc1` (stereo in doubt; 14) [listing 2 of 2 here], the Activity in the series filed under Homo sapiens is 64%.

The term AUC denotes the area under the concentration-time curve, a measure of exposure. A low value points to low exposure. Turning to `Cc1cccc(C(=O)N2CCC(N3CCC(Cc4ccc(S(=O)(=O)c5cccc(Cl)c5)cc4)CC3)CC2)c1N` [SCH-211803], in series [6], the AUC at 6 h turned out to be 908 ng·h/mL. The Activity in the series on Rattus norvegicus [4] was 180%. The PAR in the series on Rattus norvegicus [5] is 0.001 mg/kg.
